Source: ChEMBL document CHEMBL1138950, “Benzimidazole derivatives bearing substituted biphenyls as hepatitis C virus NS5B RNA-dependent RNA polymerase inhibitors: structure-activity relationship studies and identification of a potent and highly selective inhibitor JTK-109” (J Med Chem, 2006)

How the values were obtained:
Cytochrome P450 2C9 [1] = molecular target: T1, Cytochrome P450 2C9 (Homo sapiens, UniProt P11712); test: Induction of CYP450 2C9; assay type: ADME
[2] = Oral bioavailability in rat at 10 mg/kg; assay type: ADME, organism-based; settings: in vivo
[3] = molecular target: T2, RNA-directed RNA polymerase (Hepacivirus hominis, UniProt O39930); test: Inhibition of HCV 1b BK six His-tagged C-terminal truncated 544 amino acid NS5B RNA dependent RNA polymerase; set-up: species or system Hepatitis C virus subtype 1b
How it was run: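 HCV genotype 1b (BK) NS5B lacking 47 C-terminal residues, His6-tagged, E. coli-expressed; 7 nM enzyme with 5 µg HCV 3′X RNA template-primer, 50 µM each ATP/GTP/CTP, 2 µM UTP plus [3H]-UTP; pH 7.5 Tris, 5 mM MgCl2. Compounds in DMSO (5% final). 60 min at 25 °C; TCA-precipitable radioactivity read. Triplicate, mean of three experiments.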

Hepatitis C virus = test: Inhibition of HCV subgenomic RNA replication in Huh5-2 cells after 48 hrs by replicon assay; assay type: functional, organism-based, Hepacivirus hominis; settings: Huh-5-2, 48 h
How it was run: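 Huh-5-2 cells (Huh-7-derived, genotype 1b subgenomic replicon with luciferase reporter) seeded at 5 × 10^3 per well in DMEM with 10% FBS, 37 °C, 5% CO2; compounds added next day, 48 h exposure; luciferase activity read. EC50 is the concentration reducing replication by 50%. Triplicate, mean of three experiments.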

[4] = Plasma concentration in rat at 30 mg/kg, po after 1 hr; assay type: ADME, organism-based; set-up: dose 30 mg/kg, route oral
How it was run: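 Rats dosed orally at 30 mg/kg; plasma sampled at 1 and 2 h; n = 2 or 3.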

[5] = Half life in rat at 10 mg/kg; assay type: ADME, organism-based; set-up: dose 10 mg/kg; settings: in vivo
Cytochrome P450 2C9 [6] = molecular target: T1, Cytochrome P450 2C9; test: Inhibition of CYP450 2C9; assay type: ADME
Cytochrome P450 2D6 [7] = molecular target: T3, Cytochrome P450 2D6 (Homo sapiens, UniProt P10635); test: Inhibition of CYP450 2D6; assay type: ADME
[8] = Liver concentration in rat at 10 mg/kg, po after 2 hrs; assay type: ADME, organism-based; set-up: dose 10 mg/kg, route oral; settings: read-out: Drug uptake
[9] = molecular target: T2, RNA-directed RNA polymerase; test: Inhibition of HCV 2a NS5B RNA dependent RNA polymerase; set-up: species or system Hepatitis C virus subtype 2a
How it was run: (§1)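 IC50 from the mean of four independent experiments; standard deviations within 30% of the mean.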

[10] = molecular target: T2, RNA-directed RNA polymerase; test: Inhibition of HCV 2b NS5B RNA dependent RNA polymerase; set-up: species or system Hepatitis C virus subtype 2b; how it was run: as §1
[11] = molecular target: T4, DNA polymerase subunit gamma-1 (Homo sapiens, UniProt P54098); test: Inhibition of DNA polymerase gamma
T4 sequence (P54098 whole entry): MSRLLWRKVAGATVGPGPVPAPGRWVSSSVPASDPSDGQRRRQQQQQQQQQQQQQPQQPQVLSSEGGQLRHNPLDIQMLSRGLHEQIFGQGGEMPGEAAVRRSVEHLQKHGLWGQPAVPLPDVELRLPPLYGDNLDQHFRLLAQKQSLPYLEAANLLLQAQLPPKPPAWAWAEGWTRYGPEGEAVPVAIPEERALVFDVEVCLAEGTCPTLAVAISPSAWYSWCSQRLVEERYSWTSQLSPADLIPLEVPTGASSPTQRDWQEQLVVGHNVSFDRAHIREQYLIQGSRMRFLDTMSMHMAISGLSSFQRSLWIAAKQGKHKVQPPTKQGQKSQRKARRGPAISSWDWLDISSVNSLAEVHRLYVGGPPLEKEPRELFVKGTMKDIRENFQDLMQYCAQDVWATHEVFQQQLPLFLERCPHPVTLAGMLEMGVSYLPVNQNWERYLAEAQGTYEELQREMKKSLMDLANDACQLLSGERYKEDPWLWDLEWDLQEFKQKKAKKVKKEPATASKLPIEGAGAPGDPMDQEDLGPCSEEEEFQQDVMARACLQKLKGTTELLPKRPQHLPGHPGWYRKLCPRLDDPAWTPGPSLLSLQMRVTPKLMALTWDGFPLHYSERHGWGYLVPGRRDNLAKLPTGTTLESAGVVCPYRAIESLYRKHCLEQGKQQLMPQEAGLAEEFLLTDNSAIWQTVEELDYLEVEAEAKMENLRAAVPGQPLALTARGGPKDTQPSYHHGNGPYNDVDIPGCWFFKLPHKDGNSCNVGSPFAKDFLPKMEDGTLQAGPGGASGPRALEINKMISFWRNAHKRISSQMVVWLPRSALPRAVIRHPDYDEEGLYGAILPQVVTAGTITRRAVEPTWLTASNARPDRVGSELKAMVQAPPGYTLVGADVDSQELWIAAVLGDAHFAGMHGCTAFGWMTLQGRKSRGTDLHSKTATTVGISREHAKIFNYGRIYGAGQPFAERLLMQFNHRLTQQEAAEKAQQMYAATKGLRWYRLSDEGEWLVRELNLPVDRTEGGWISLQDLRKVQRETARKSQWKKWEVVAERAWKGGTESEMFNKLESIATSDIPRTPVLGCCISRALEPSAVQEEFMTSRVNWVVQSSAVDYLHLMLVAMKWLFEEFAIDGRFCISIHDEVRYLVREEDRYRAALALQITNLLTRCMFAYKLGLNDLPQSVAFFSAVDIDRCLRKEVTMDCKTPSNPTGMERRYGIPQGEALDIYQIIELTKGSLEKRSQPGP

[12] = Inhibition of mammalian DNA dependent RNA polymerase
Cytochrome P450 3A4 = Cytochrome P450 3A4 (Homo sapiens, UniProt P08684); test: Induction of CYP450 3A4; assay type: ADME
Cytochrome P450 2D6 [13] = molecular target: T3, Cytochrome P450 2D6; test: Induction of CYP450 2D6; assay type: ADME

T2 sequence (O39930 whole entry, the tested form may be a part): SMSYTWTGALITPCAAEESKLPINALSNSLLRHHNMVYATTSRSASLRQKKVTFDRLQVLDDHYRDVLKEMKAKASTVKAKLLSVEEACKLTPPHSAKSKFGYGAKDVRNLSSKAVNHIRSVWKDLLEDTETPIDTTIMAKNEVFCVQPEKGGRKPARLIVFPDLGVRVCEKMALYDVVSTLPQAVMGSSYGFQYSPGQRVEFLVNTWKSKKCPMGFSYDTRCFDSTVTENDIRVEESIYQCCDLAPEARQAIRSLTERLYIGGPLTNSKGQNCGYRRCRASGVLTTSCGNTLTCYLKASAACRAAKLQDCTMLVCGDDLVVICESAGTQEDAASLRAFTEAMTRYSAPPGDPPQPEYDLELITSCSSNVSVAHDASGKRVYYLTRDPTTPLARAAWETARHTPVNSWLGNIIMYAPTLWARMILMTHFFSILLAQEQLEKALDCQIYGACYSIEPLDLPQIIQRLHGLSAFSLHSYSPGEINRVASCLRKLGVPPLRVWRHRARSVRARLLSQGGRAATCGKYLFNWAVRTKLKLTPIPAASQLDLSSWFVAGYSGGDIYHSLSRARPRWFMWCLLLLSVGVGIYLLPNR
T3 sequence (P10635 whole entry): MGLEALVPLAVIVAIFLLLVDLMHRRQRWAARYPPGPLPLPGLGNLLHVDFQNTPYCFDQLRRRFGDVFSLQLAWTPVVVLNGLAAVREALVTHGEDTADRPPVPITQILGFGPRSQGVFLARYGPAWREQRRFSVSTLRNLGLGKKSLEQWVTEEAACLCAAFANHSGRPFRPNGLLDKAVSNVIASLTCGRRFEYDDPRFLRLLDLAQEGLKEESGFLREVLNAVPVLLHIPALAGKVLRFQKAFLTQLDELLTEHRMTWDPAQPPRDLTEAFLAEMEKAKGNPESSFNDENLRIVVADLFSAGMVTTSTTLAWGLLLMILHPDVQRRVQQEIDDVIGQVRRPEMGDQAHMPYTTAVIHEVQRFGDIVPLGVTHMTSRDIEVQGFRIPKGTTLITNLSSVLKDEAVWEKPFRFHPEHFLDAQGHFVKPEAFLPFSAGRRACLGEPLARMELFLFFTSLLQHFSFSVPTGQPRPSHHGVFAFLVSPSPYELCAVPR
T1 sequence (P11712 whole entry): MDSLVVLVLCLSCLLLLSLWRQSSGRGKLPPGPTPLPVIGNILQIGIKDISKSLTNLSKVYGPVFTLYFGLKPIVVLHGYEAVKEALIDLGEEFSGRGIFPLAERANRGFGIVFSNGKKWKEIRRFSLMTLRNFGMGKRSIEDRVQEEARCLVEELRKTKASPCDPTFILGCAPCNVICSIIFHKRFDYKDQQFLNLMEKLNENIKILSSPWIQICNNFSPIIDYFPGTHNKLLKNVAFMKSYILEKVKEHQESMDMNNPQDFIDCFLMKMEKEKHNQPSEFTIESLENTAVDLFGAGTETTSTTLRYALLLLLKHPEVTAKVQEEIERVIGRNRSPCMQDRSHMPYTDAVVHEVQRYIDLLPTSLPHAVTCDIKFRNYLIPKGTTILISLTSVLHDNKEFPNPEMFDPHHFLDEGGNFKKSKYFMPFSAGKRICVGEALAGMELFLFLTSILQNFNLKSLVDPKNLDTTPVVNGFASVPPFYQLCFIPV
Sequence of Cytochrome P450 3A4 (P08684 whole entry): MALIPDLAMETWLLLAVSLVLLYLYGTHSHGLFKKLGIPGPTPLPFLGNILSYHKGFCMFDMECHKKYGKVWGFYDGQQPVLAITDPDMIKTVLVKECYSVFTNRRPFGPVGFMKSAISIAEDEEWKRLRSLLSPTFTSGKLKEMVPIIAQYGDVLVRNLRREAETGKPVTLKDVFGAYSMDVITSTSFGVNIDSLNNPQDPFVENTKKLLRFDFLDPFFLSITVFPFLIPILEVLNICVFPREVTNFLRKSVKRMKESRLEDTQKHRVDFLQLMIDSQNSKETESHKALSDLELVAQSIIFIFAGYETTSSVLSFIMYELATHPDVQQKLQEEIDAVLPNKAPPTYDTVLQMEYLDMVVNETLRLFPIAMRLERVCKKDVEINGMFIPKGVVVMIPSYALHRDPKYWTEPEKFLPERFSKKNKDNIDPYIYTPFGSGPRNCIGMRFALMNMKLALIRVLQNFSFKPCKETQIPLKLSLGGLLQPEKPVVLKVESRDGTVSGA

Activity (Cytochrome P450 2C9 [1]): Not Active | bioavailability [2]: 36% | IC50 [3]: 17 nM | EC50 (Hepatitis C virus): 320 nM | concentration at 1 h [4]: 4 µM | half-life [5]: 2.1 h | Inhibition (Cytochrome P450 2C9 [6]): Not Active | Inhibition (Cytochrome P450 2D6 [7]): Not Active | concentration at 2 h [8]: 78.5 µM | IC50 [9]: 6400 nM | IC50 [10]: 2000 nM | IC50 [11]: > 10000 nM | IC50 [12]: > 10000 nM | Activity (Cytochrome P450 3A4): Not Active | Activity (Cytochrome P450 2D6 [13]): Not Active
SMILES: O=C(O)c1ccc2c(c1)nc(-c1ccc(OCc3cc(N4CCCC4=O)ccc3-c3ccc(Cl)cc3)cc1F)n2C1CCCCC1
